Measurements reported in ChEMBL document CHEMBL4038305, “Benzoxaborole Antimalarial Agents. Part 5. Lead Optimization of Novel Amide Pyrazinyloxy Benzoxaboroles and Identification of a Preclinical Candidate” (J Med Chem, 2017).

Legend:
[1] = system: Plasmodium falciparum; assay: Antimalarial activity against chloroquine-resistant Plasmodium falciparum W2 infected in human erythrocytes after 48 hrs by YOYO-1 dye based flow cytometric analysis; format: functional, cell-based; conditions: W2, 48 h
In short: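 P. falciparum W2 cultures were exposed to the compound for 48 h, with artemisinin and chloroquine as reference controls. IC50 was taken from two independent replicates.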

[2] = system: Plasmodium falciparum; assay: Antimalarial activity against chloroquine-sensitive Plasmodium falciparum 3D7 infected in human erythrocytes assessed as reduction in [3H]-hypoxanthine incorporation preincubated for 24 hrs followed by [3H]-hypoxanthine addition measured after 24 hrs by scintillation counting method; format: functional, cell-based
In short: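 P. falciparum 3D7 cultures were exposed to the compound for 48 h, with atovaquone as the reference control. IC50 was taken from three replicates.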

Row | Structure (SMILES) | IC50 [1] [nM] | IC50 [2] [nM]
1 | Cc1c(Oc2cnc(C(=O)N[C@H](C)CO)cn2)ccc2c1B(O)OC2 | 944 | 848
2 | CCC[C@@H](CO)NC(=O)c1cnc(Oc2ccc3c(c2C)B(O)OC3)cn1 | 297 | 715
3 | Cc1c(Oc2cnc(C(=O)N[C@H](CO)C3CC3)cn2)ccc2c1B(O)OC2 | 643 | 1090
4 | Cc1c(Oc2cnc(C(=O)N[C@@H]3CCC[C@@H]3O)cn2)ccc2c1B(O)OC2 (relative stereo) | 292 | 181
5 | Cc1c(Oc2cnc(C(=O)N(C)CCO)cn2)ccc2c1B(O)OC2 | 262 | 437
6 | COC[C@H](CO)NC(=O)c1cnc(Oc2ccc3c(c2C)B(O)OC3)cn1 | 455 | 796
7 | Cc1c(Oc2cnc(C(=O)N[C@@H](C)CO)cn2)ccc2c1B(O)OC2 | 844 | 808
8 | Cc1c(Oc2cnc(C(=O)N[C@@H](CO)C3CC3)cn2)ccc2c1B(O)OC2 | 492 | 587
9 | Cc1c(Oc2cnc(C(=O)N3CCNC[C@H]3CO)cn2)ccc2c1B(O)OC2 | 98.2 | 171
10 | Cc1c(Oc2cnc(C(=O)N[C@@H](CO)Cc3ccccc3)cn2)ccc2c1B(O)OC2 | 115 | 505
11 | CC[C@@H](NC(=O)c1cnc(Oc2ccc3c(c2C)B(O)OC3)cn1)C(C)(C)O | 91.8 | 222
12 | Cc1c(Oc2cnc(C(=O)N[C@H]3CCC[C@@H]3O)cn2)ccc2c1B(O)OC2 | 149 | 537
13 | CC[C@H](NC(=O)c1cnc(Oc2ccc3c(c2C)B(O)OC3)cn1)C(C)(C)O | 279 | 829
14 | Cc1c(Oc2cnc(C(=O)NC(C)(C)CO)cn2)ccc2c1B(O)OC2 | 290 | 425
15 | Cc1c(Oc2cnc(C(=O)N3CCC(C)(O)C3)cn2)ccc2c1B(O)OC2 (centres undefined) | 139 | 314
16 | CCC[C@H](CO)N(C)C(=O)c1cnc(Oc2ccc3c(c2C)B(O)OC3)cn1 | 48.1 | 252
17 | CCCC[C@H](CO)NC(=O)c1cnc(Oc2ccc3c(c2C)B(O)OC3)cn1 | 84.9 | 215
18 | Cc1c(Oc2cnc(C(=O)N[C@H](C)C(C)(C)O)cn2)ccc2c1B(O)OC2 | 265 | 374
19 | CC[C@@H](CO)NC(=O)c1cnc(Oc2ccc3c(c2C)B(O)OC3)cn1 | 704 | 801

Row | Structure (SMILES) | IC50 [1] [nM] | IC50 [2] [nM]
20 | CSC[C@H](CO)NC(=O)c1cnc(Oc2ccc3c(c2C)B(O)OC3)cn1 | 37 | 74
21 | Cc1c(Oc2cnc(C(=O)NC(C)C(C)O)cn2)ccc2c1B(O)OC2 (centres undefined) | 513 | 1460
22 | Cc1c(Oc2cnc(C(=O)N[C@@H]3CCC[C@H]3O)cn2)ccc2c1B(O)OC2 | 133 | 245
23 | Cc1c(Oc2cnc(C(=O)N[C@H](CO)CCC(F)(F)F)cn2)ccc2c1B(O)OC2 | 352 | 959
24 | Cc1c(Oc2cnc(C(=O)N[C@@H](CO)c3ccccc3)cn2)ccc2c1B(O)OC2 | 103 | 161
25 | Cc1c(Oc2cnc(C(=O)N[C@@H](C)C(C)(C)O)cn2)ccc2c1B(O)OC2 | 202 | 327
26 | Cc1c(Oc2cnc(C(=O)N3CCNC[C@@H]3CO)cn2)ccc2c1B(O)OC2 | 103 | 151
27 | COCCNC(=O)c1cnc(Oc2ccc3c(c2C)B(O)OC3)cn1 | 788 | 644
28 | CCC[C@H](NC(=O)c1cnc(Oc2ccc3c(c2C)B(O)OC3)cn1)C(C)(C)O | 129 | 217
29 | Cc1c(Oc2cnc(C(=O)NCC(C)O)cn2)ccc2c1B(O)OC2 (centres undefined) | 1280 | 1100
30 | CCC[C@@H](NC(=O)c1cnc(Oc2ccc3c(c2C)B(O)OC3)cn1)C(C)(C)O | 260 | 553
31 | Cc1c(Oc2cnc(C(=O)N[C@@H](CO)CCC(F)(F)F)cn2)ccc2c1B(O)OC2 | 230 | 480
32 | Cc1c(Oc2cnc(C(=O)N[C@H](CO)C(C)C)cn2)ccc2c1B(O)OC2 | 774 | 1990
33 | Cc1c(Oc2cnc(C(=O)NC3(CO)CC3)cn2)ccc2c1B(O)OC2 | 2010 | 1500
34 | Cc1c(Oc2cnc(C(=O)N[C@H](CO)CC(F)(F)F)cn2)ccc2c1B(O)OC2 | 350 | 31
35 | Cc1c(Oc2cnc(C(=O)N(CCO)CCO)cn2)ccc2c1B(O)OC2 | 328 | 184
36 | Cc1c(Oc2cnc(C(=O)N[C@@H](CO)CS(C)(=O)=O)cn2)ccc2c1B(O)OC2 | 180 | 472
37 | Cc1c(Oc2cnc(C(=O)NCC(C)(C)O)cn2)ccc2c1B(O)OC2 | 334 | 554
